The record followed here is ChEMBL document CHEMBL1671761, “Preclinical characterization of BI 201335, a C-terminal carboxylic acid inhibitor of the hepatitis C virus NS3-NS4A protease” (Antimicrob Agents Chemother, 2010).

Each structure is given as a SMILES string. Where only a bound is given, the exact number is not on record here.

Data set [1] can be described thus: Inhibition of HCV 1a NS3/4A protease. More on the design: species or system Hepatitis C virus subtype 1a. Conditions: read-out: Ki(app). A digest of the protocol: (§1)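 Substrate was 5 μM anthranilyl-DDIVPAbu[C(O)-O]AMY(3-NO2)TW-OH in 50 mM Tris pH 8.0, 0.25 M citrate, 0.01% dodecylmaltoside, 1 mM TCEP, 5% DMSO. Run at 23°C for 60-70 min, stopped with MES pH 5.8, read by product fluorescence. IC50 converted to apparent Ki via IC50=Ki(1+[S]/Km). Mean ± SD, ≥3 experiments.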

The subject of data set [2] is Hepatitis C virus. Briefly: Inhibition of HCV 1b NS3/4A protease. Also on record: species or system Hepatitis C virus subtype 1b. Conditions: read-out: Ki(app). A digest of the protocol:
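Full-length NS3 coexpressed with the 54-residue NS4A, 0.5 nM (2.5 nM for genotype 1a). Substrate was 5 μM anthranilyl-DDIVPAbu[C(O)-O]AMY(3-NO2)TW-OH in 50 mM Tris pH 8.0, 0.25 M citrate, 0.01% dodecylmaltoside, 1 mM TCEP, 5% DMSO. Run at 23°C for 60-70 min, stopped with MES pH 5.8, read by product fluorescence. IC50 converted to apparent Ki via IC50=Ki(1+[S]/Km). Mean ± SD, ≥3 experiments.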

The nature of data set [3]: Inhibition of HCV 2a NS3/4A protease. The following applies: read-out: Ki(app). Also on record: species or system Hepatitis C virus subtype 2a. A digest of the protocol: as §1
Data set [4] is described as follows: Inhibition of HCV 2b NS3/4A protease. Also on record: species or system Hepatitis C virus subtype 2b. Conditions: read-out: Ki(app). Summed up:
as §1

Data set [5] in a line: Inhibition of HCV 3a NS3/4A protease. More on the design: species or system Hepatitis C virus subtype 3a. The following applies: read-out: Ki(app). A digest of the protocol:
as §1

A short description of data set [6]: Inhibition of HCV 4a NS3/4A protease. More on the design: species or system Hepatitis C virus subtype 4a. Conditions: read-out: Ki(app). Summed up:
as §1

Data set [7] in a line: Inhibition of HCV 6a NS3/4A protease. Also on record: species or system Hepatitis C virus subtype 6a. Conditions: read-out: Ki(app). Summed up:
as §1

For the next data set, the target named is Neutrophil elastase (Homo sapiens, UniProt P08246). The data set is described as follows: Inhibition of human leukocyte elastase after 60 mins fluorescence assay.
The target in a further data set is Cathepsin B (Homo sapiens, UniProt P07858). Briefly: Inhibition of human CatB after 60 mins fluorescence assay.
A short description of data set [8]: Binding affinity to HCV 5a NS3/4A protease. More on the design: species or system Hepatitis C virus subtype 5a. The following applies: read-out: Ki(app). A digest of the protocol:
as §1

The subject of the next data set is Huh-7. Briefly: Cytotoxicity activity against human HuH7 cells by MTT assay. In kind it is functional. A digest of the protocol:
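MTT assay in proliferating Huh-7 cells exposed 72 h to serial inhibitor dilutions; formazan read at 570 nm. CC50 taken from percent inhibition.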

In data set [9] the test system is Hepatitis C virus. Briefly: Antiviral activity against HCV 1a infected in Huh7 cells assessed as inhibition of viral replication after 72 hrs by RT-PCR. The data set is classed as functional, organism-based, Hepacivirus hominis. Conditions: subtype 1a, Huh-7, 72 h. A digest of the protocol: (§2)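 Huh-7-derived subgenomic replicon cells of genotype 1a or 1b, grown in DMEM/10% FBS with G418. Replicon RNA was quantified by TaqMan real-time RT-PCR against an in vitro-transcribed RNA standard curve and normalized to total RNA (RiboGreen).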

Data set [10] in a line: Apparent permeability from apical to basolateral side in human Caco2 cells. The data set is classed as ADME, cell-based. Conditions: Caco-2, read-out: permeability. Summed up:
(§3)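 Caco-2 monolayers were differentiated 23-25 days on Transwell inserts. After 30 min at 37°C, compound was added to the donor side (apical for A-to-B, basolateral for B-to-A). Receiver sampled at 0, 1, 2, 3 h; analysed by HPLC.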

A short description of data set [11]: Apparent permeability from basolateral to apical side in human Caco2 cells. The data set is classed as ADME, cell-based. The following applies: Caco-2, read-out: permeability. Summed up:
as §3

For data set [12], the system named is Hepatitis C virus. Briefly: Antiviral activity against HCV 1b infected in Huh7 cells assessed as inhibition of viral replication after 72 hrs by RT-PCR. In kind it is functional, organism-based, Hepacivirus hominis. The following applies: genotype 1b, Huh-7, 72 h. Summed up: as §2
Data set [13] can be described thus: Clearance in human liver microsomes. The data set is classed as ADME, Microsome. Conditions: read-out: QH. Summed up:
(§4)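 Male liver microsomes (Sprague-Dawley rat, beagle dog, human, rhesus monkey) at 1 mg microsomal protein in 1 ml of 0.066 M Tris pH 7.4 with 2.5 mM NADPH. Initial compound concentration was 2 μM. Incubations ran at 37°C and were started with NADPH. Samples were taken at 0, 10 and 20 min and quenched with an equal volume of 1:1 acetonitrile-methanol. Supernatants were analysed by HPLC and clearance calculated by the Obach method.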

Data set [14] in a line: Clearance in Sprague-Dawley rat liver microsomes. The following applies: read-out: QH. In kind it is ADME, Microsome. Summed up:
as §4

Chain of Neutrophil elastase (P08246 whole entry): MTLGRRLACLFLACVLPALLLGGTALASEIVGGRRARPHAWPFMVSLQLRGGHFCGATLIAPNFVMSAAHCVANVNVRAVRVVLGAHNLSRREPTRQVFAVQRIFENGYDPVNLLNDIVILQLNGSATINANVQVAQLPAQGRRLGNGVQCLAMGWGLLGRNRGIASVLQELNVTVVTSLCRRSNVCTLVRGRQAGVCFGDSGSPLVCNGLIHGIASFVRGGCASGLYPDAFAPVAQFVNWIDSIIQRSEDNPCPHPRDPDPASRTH

As to `CC(C)(C)NC(=O)N[C@H](C(=O)N1C[C@H]2[C@@H]([C@H]1C(=O)NC(CC1CCC1)C(=O)C(N)=O)C2(C)C)C(C)(C)C` (stereo partly specified) [BOCEPREVIR], the Ki in [1] stood at 0.0011 µM; in the data set on Hepatitis C virus [2], 0.002 µM; in data set [3], 0.0073 µM; in [4], 0.028 µM; in data set [5], 0.023 µM; in [6] it was 0.0086 µM. Further, the Ki in data set [7] stood at 0.0023 µM; in data set [8], 0.018 µM. Moreover, the IC50 on Neutrophil elastase was 17 µM; on Cathepsin B, 6.2 µM. For the same molecule, the CC50 with Huh-7 is over 70 µM. The EC50 in the data set with Hepatitis C virus [9] was found to be 0.55 µM. Also, in data set [10], the Papp A→B stood at 0.6 ×10⁻⁶ cm/s. In addition, the Papp B→A in data set [11] amounted to 23 ×10⁻⁶ cm/s.
Regarding `CCC[C@H](NC(=O)[C@@H]1[C@H]2CCC[C@H]2CN1C(=O)[C@@H](NC(=O)[C@@H](NC(=O)c1cnccn1)C1CCCCC1)C(C)(C)C)C(=O)C(=O)NC1CC1`, the Ki in [1] turned out to be 0.0032 µM; in the data set on Hepatitis C virus [2], 0.0044 µM; in data set [3] it was 0.015 µM; in data set [4], 0.073 µM; in data set [5] it was 0.16 µM; in [6] it was 0.05 µM. Further, the Ki in [7] is 0.0045 µM; in [8] it was 0.11 µM. Moreover, the figures for the IC50 at Neutrophil elastase and against Cathepsin B were 0.68 µM and 2.3 µM, respectively. Besides, the CC50 in the data set on Huh-7 came out at 37 µM. The EC50 in the data set with Hepatitis C virus [9] was 0.7 µM; in the data set with Hepatitis C virus [12], 0.54 µM. Also, the Papp A→B in data set [10] was 4.1 ×10⁻⁶ cm/s. The Papp B→A in data set [11] worked out at 23 ×10⁻⁶ cm/s. In addition, the hepatic extraction ratio in data set [13] is 0.64; in data set [14], 0.41.
